Hits are enriched below; roughly 0.99% of the tested compounds scored in any of these assays.
SKN-1 block = C. elegans SKN-1 inhibition; AID 624304; C. elegans VP596 Pgst-4::GFP/RFP ratio, acrylamide-induced, 24 h; inhibition, % at 21.8 µM; 360,000 tested, 0.49% active;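 active means interference check ratio from 0.5 to 1.5 plus GFP to RFP signal ratio inhibition reaching or exceeding a fixed threshold, cut at about 30% in these data, passing the limit was not always enough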
TLR4-MyD88 BLA = inhibitors of human TLR4-MyD88 binding; HeLa CL3-4 TLR4/MyD88 BLA complementation, FRET ratio; inhibition, % at 8.4 µM; 200,000 tested, 0.18% active; O00206+Q99836; AID 861; in the data active means inhibition above about 25%;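 further: 0% = vehicle and 100% = reference inhibitor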
MT1-MMP act inh = MT1-MMP (human) activation inhibition | P50281 | HT1080 RFP-PRO-GFP cells, GFP/RFP ratio fluorescence, overnight; percent of plate control window, DMSO zero | GFP/RFP ratio change, % at 20 µM | 360,000 tested, 0.061% active | AID 651647;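 active means GFP/RFP ratio change of at least 30% with cell ATP level not reduced by more than half and red fluorescence within 50% of control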
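Compound: 20 µM single dose, 1% DMSO / System: HT1080 RFP-PRO-GFP cells / Controls: DMSO and RFP-L50D-GFP cell wells / Read-out basis: GFP/RFP fluorescence ratio / Schedule: overnight compound exposure at 37 °C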
NOD2 RIPK2 PPI = inhibitors of human NOD2-RIPK2 interaction; O43353; CHO BLA complementation NOD2-RIPK2, CCF4 ratio; inhibition, % at 4.98 µM; 360,000 tested, 0.38% active; AID 624267; in the data active means inhibition above about 21%;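 further: 0% = vehicle only and 100% = reference blocker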
TLR9-MyD88 block = TLR9-MyD88 interaction inhibition; CHO BLA complementation TLR9-MyD88, CCF4 FRET ratio; inhibition, % at 4.98 µM; 340,000 tested, 0.21% active; AID 504734;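 active means inhibition above the mean over all tested compounds plus 3 SD, cut at about 21% in these data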;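 further: 0% = DMSO only wells and 100% = clavulanate BLA inhibitor control wells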
Target sequence (Q99836 whole entry, looked up): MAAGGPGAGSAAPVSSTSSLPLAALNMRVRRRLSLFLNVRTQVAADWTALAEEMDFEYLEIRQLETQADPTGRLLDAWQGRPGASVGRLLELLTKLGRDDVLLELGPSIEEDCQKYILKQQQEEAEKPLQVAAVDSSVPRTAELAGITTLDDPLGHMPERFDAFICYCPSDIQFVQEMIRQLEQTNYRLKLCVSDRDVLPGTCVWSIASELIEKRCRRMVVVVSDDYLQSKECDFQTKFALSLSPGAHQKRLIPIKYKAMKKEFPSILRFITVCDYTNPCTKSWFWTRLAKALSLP
Target sequence (Q9NR96 whole entry, looked up): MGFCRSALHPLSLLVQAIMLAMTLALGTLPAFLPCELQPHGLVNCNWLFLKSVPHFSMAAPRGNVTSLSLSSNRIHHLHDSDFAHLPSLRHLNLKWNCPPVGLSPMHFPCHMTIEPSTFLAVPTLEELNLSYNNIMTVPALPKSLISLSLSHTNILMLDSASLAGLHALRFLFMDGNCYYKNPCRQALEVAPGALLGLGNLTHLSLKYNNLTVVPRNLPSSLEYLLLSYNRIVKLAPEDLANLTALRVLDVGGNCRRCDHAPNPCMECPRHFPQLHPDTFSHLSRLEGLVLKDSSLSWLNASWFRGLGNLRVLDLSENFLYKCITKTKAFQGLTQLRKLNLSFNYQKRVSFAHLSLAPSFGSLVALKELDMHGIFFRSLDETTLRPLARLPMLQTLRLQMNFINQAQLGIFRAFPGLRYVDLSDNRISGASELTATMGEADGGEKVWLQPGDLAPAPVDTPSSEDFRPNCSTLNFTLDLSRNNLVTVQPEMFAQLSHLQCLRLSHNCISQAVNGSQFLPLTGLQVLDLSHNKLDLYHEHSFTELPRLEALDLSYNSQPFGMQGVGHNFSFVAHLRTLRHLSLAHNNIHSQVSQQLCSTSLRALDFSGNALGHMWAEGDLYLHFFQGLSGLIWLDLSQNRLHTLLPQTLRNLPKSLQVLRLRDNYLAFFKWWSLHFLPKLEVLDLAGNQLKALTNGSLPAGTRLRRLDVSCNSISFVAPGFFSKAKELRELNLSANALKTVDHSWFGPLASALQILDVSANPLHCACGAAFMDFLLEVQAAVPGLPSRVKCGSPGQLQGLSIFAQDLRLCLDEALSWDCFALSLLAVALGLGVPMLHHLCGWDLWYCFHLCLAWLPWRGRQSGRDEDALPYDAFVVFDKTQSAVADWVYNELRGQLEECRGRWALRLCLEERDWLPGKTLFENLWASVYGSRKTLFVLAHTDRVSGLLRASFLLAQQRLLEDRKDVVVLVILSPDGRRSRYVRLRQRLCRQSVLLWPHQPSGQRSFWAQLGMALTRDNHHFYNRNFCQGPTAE
An asterisk follows results filed as active.

`CCOc1ccc(/C=C/C2=Cc3c(sc(NC(=O)CSc4n[nH]c(N)n4)c3C#N)C(C)(C)C2)cc1` gave SKN-1 block 36.5*, TLR4-MyD88 BLA 13.9, MT1-MMP act inh -47.7, NOD2 RIPK2 PPI 13.7 and TLR9-MyD88 block -1.2.
`CN(CC(=O)Nc1ncn[nH]1)S(=O)(=O)c1ccc(Cl)cc1` gave SKN-1 block 0.3, MT1-MMP act inh -0.7, NOD2 RIPK2 PPI -6.7 and TLR9-MyD88 block -17.9.
For COc1ccc(-c2cc(C)no2)cc1S(=O)(=O)N1CCCN(Cc2ccccc2Cl)C1 the results were SKN-1 block 8.0, MT1-MMP act inh -4.6, NOD2 RIPK2 PPI -3.6 and TLR9-MyD88 block -14.0.
O=C(Nc1ccc2c(c1)Cc1ccccc1-2)c1ccco1 was read as SKN-1 block 71.9*, TLR4-MyD88 BLA 1.3, MT1-MMP act inh 9.5, NOD2 RIPK2 PPI -11.0 and TLR9-MyD88 block 7.7.
CCSc1nnc(-c2ccc(Cl)cc2Cl)o1 was read as SKN-1 block 66.8*, TLR4-MyD88 BLA -1.5, MT1-MMP act inh -2.7, NOD2 RIPK2 PPI -3.4 and TLR9-MyD88 block -1.6.
For Cc1cc(C)cc(Nc2cc(=O)n(C3CCCCC3)c(=O)[nH]2)c1 the results were SKN-1 block 7.3, TLR4-MyD88 BLA -11.2, MT1-MMP act inh -9.5, NOD2 RIPK2 PPI -9.1 and TLR9-MyD88 block 1.5.
Screening Cc1cc(NC(=O)c2c(F)cccc2Cl)n(-c2nc3ccccc3[nH]2)n1 returned SKN-1 block -0.3, TLR4-MyD88 BLA -15.8, MT1-MMP act inh -6.8, NOD2 RIPK2 PPI 7.8 and TLR9-MyD88 block 4.0.
Cc1ccc(NC(=S)Nc2ccc3nc(-c4ccccn4)c(-c4ccccn4)nc3c2)cc1C was read as SKN-1 block 4.3, TLR4-MyD88 BLA 0.6, MT1-MMP act inh -31.9, NOD2 RIPK2 PPI 31.8* and TLR9-MyD88 block 14.2.
Screening Cc1ccc(C2(C)NC(=O)N(CC(=O)NC(=O)NC(C)(C)C)C2=O)cc1 (stereo not drawn) returned SKN-1 block 1.9, MT1-MMP act inh -1.5, NOD2 RIPK2 PPI -6.2 and TLR9-MyD88 block 1.6.
`O=C(Nc1ccc(Br)c(Cl)c1)c1ccco1` gave SKN-1 block 86.2*, TLR4-MyD88 BLA -2.3, MT1-MMP act inh -0.9, NOD2 RIPK2 PPI -4.8 and TLR9-MyD88 block -2.8.
Cc1cc(-c2nnc(SCC(=O)Nc3ccc(F)cc3F)n2N)n[nH]1 was read as SKN-1 block -2.7, MT1-MMP act inh 1.4, NOD2 RIPK2 PPI 1.1 and TLR9-MyD88 block 0.4.
CCCCCCc1cc2cc(-c3nnc(-c4ccccc4OC)o3)c(=O)oc2cc1O was read as SKN-1 block 32.9, TLR4-MyD88 BLA -10.6, MT1-MMP act inh -498.3, NOD2 RIPK2 PPI 0.0 and TLR9-MyD88 block -6.3.
Screening CCC(C)(C)c1nnc(NC(=O)CCC2CCCCC2)s1 returned SKN-1 block 35.7*, MT1-MMP act inh 4.0 and NOD2 RIPK2 PPI 4.2.
Screening O=C(COC(=O)Cc1ccccc1[N+](=O)[O-])NNC(=O)c1ccc([N+](=O)[O-])cc1 returned SKN-1 block -1.3, MT1-MMP act inh 0.6, NOD2 RIPK2 PPI 0.5 and TLR9-MyD88 block -2.7.
CCOC(=O)C(Oc1ccc2c(-c3ccc(OC)cc3)cc(=O)oc2c1C)c1ccccc1 (stereo not drawn) was read as SKN-1 block 35.8*, TLR4-MyD88 BLA -17.6, MT1-MMP act inh -13.0, NOD2 RIPK2 PPI -5.0 and TLR9-MyD88 block -15.1.
Screening CCCCCCc1cc2cc(-c3nnc(-c4ccccc4O)o3)c(=O)oc2cc1O returned SKN-1 block 57.2*, TLR4-MyD88 BLA -4.7, MT1-MMP act inh -475.3, NOD2 RIPK2 PPI -2.9 and TLR9-MyD88 block 1.9.
`CCN(CC)C(=O)Oc1ccc(Br)c2ccccc12` gave SKN-1 block 37.1*, TLR4-MyD88 BLA -5.6, MT1-MMP act inh -0.9, NOD2 RIPK2 PPI -6.4 and TLR9-MyD88 block -2.9.
For CCOC(=O)Cc1ccc(Nc2nc3cc(-c4ccccc4C)sc3c(=O)n2C)cc1 the results were SKN-1 block 8.5, MT1-MMP act inh -1.8 and NOD2 RIPK2 PPI -20.0.
For Clc1ccc(-c2nnc(-c3ccccc3)o2)c(Cl)c1 the results were SKN-1 block 69.0*, TLR4-MyD88 BLA -2.0, MT1-MMP act inh 1.0, NOD2 RIPK2 PPI 3.4 and TLR9-MyD88 block 1.8.
For O=C(c1cc(COc2ccc(F)cc2Cl)on1)N1CC2C[C@@H]3CC1C[C@H](C2)C3 the results were SKN-1 block 35.5*, MT1-MMP act inh -3.0, NOD2 RIPK2 PPI 4.2 and TLR9-MyD88 block 9.0.
For O=c1c2ccccc2oc2ccc(Oc3ccccc3)cc12 the results were SKN-1 block 41.3*, MT1-MMP act inh 4.6, NOD2 RIPK2 PPI 12.1 and TLR9-MyD88 block -9.1.
`N/C(=N\OC(=O)c1ccc(Cl)cc1Cl)c1ccncc1` gave SKN-1 block 40.4*, MT1-MMP act inh 1.2, NOD2 RIPK2 PPI -1.9 and TLR9-MyD88 block -3.0.
For O=C1/C(=C/c2cccs2)CCC/C1=C\c1cccs1 the results were SKN-1 block 38.5*, MT1-MMP act inh -9.8, NOD2 RIPK2 PPI -2.8 and TLR9-MyD88 block -0.4.
`O=C(NCC(=O)N1CCOCC1)c1ccc(Cl)c(Cl)c1` gave SKN-1 block 37.2*, MT1-MMP act inh 1.4, NOD2 RIPK2 PPI 1.2 and TLR9-MyD88 block 1.8.
Screening O=C(NNc1c2ccccc2nc2ccccc12)c1ccc(O)cc1O returned SKN-1 block 19.7, TLR4-MyD88 BLA -3.0, MT1-MMP act inh 26.9, NOD2 RIPK2 PPI -10.5 and TLR9-MyD88 block -8.8.
`CCCC1(C(=O)OCC)NC(c2ccc(N(C)C)cc2)C2C(=O)N(c3ccccc3)C(=O)C21` (stereo not drawn) gave SKN-1 block 38.5*, TLR4-MyD88 BLA -8.0, MT1-MMP act inh 3.4, NOD2 RIPK2 PPI -1.6 and TLR9-MyD88 block -2.4.
`NC(=S)c1cc2cc(Cl)ccc2oc1=O` gave SKN-1 block -10.3, MT1-MMP act inh 0.3 and NOD2 RIPK2 PPI 0.3.
`CCOC(=O)C1=C(Cc2ccc(Cl)cc2)C(=O)c2ccccc2C1=O` gave SKN-1 block 74.4, TLR4-MyD88 BLA 8.0, MT1-MMP act inh -66.5, NOD2 RIPK2 PPI 29.0* and TLR9-MyD88 block 2.0.
For CN(Cc1ccc2c(c1)CCCN2C)C(=O)[C@H]1O[C@@H](n2ccc(=O)[nH]c2=O)[C@H](O)[C@@H]1O the results were SKN-1 block 16.8, MT1-MMP act inh -4.2 and NOD2 RIPK2 PPI -6.7.
For COc1cc(/C=C2\SC(=O)N(CC(=O)Nc3cccc(C)c3)C2=O)cc([N+](=O)[O-])c1O the results were SKN-1 block 10.9, TLR4-MyD88 BLA -9.2, MT1-MMP act inh 21.0 and NOD2 RIPK2 PPI -19.7.
COCCn1c(-c2ccc(OC)cc2)nc2ccccc21 was read as SKN-1 block 16.3, TLR4-MyD88 BLA -6.0, MT1-MMP act inh -3.0, NOD2 RIPK2 PPI -0.6 and TLR9-MyD88 block 4.0.
Screening OC(c1ccccn1)c1c[nH]c2ccccc12 (stereo not drawn) returned SKN-1 block 36.8*, TLR4-MyD88 BLA -5.0, MT1-MMP act inh -1.5, NOD2 RIPK2 PPI 10.3 and TLR9-MyD88 block -1.6.
